Test results published in the M2OR odorant receptor database.
Where a chain is given by its changes, count along the chain named.

Experiments:
Conditions in all cases: stereoisomer not certain
OR4N4 (Homo sapiens) = biological target: T1, OR4N4 (Homo sapiens) (UniProt Q8N0Y3)
T1 sequence (whole entry): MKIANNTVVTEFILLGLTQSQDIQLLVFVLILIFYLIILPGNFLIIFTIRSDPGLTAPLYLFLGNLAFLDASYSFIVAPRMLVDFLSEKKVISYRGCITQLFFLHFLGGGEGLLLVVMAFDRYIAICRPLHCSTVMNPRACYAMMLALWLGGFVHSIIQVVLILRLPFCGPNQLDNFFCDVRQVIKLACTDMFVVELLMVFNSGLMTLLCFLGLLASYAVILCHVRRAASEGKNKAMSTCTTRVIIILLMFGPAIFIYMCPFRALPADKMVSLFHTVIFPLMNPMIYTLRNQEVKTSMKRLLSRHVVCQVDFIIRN
How it was run: (§1)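 Each entry records the cell line, G-protein, co-transfected protein and tags used. Methods varied with the source, often transient luciferase assays in mammalian cell lines. A receptor–molecule pair is called responsive (active) if the original authors judged its signal statistically different from baseline and non-responsive (inactive) otherwise.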

OR4N4C (Homo sapiens) = OR4N4C (Homo sapiens) (UniProt A0A096LPK9)
Sequence of OR4N4C (Homo sapiens) (A0A096LPK9 whole entry): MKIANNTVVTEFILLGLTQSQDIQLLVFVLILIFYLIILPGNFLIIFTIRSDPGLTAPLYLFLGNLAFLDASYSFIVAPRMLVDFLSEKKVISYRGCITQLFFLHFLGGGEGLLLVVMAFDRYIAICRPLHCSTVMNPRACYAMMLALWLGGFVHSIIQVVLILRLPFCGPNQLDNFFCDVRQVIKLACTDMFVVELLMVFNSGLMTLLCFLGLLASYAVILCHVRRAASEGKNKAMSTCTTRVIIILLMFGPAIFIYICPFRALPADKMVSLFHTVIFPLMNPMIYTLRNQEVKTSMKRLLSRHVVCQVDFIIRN
How it was run: as §1

OR4N5 (Homo sapiens) = biological target: T2, OR4N5 (Homo sapiens) (UniProt Q8IXE1)
T2 sequence (whole entry): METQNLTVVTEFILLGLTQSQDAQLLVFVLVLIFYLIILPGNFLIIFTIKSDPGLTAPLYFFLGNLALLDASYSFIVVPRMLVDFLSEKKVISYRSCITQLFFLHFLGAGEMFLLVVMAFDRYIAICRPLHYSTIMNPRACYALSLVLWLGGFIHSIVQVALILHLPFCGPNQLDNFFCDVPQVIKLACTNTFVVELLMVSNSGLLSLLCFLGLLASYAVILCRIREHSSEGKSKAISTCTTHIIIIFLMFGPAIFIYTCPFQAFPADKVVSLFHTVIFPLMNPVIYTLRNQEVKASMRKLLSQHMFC
How it was run: as §1

OR4P4 (Homo sapiens) = biological target: T3, OR4P4 (Homo sapiens) (UniProt Q8NGL7)
T3 sequence (whole entry): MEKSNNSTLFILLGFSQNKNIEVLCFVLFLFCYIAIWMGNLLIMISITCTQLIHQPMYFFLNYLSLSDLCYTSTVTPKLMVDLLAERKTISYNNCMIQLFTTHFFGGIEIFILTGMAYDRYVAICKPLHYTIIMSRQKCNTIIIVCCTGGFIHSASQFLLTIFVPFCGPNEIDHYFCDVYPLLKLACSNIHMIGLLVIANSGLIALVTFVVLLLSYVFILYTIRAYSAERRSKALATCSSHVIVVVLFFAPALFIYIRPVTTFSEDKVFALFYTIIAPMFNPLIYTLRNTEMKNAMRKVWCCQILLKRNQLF
How it was run: as §1

OR4Q2 (Homo sapiens) = OR4Q2 (Homo sapiens) (UniProt P0C623)
Sequence of OR4Q2 (Homo sapiens) (P0C623 as listed by the source): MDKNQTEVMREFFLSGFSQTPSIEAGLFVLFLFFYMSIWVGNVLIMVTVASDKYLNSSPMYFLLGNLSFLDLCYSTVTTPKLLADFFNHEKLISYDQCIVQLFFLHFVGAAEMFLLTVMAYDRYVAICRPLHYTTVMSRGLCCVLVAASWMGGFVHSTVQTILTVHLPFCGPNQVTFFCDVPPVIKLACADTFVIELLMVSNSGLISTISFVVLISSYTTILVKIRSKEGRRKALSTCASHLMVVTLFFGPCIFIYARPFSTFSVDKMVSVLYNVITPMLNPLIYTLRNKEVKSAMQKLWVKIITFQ
How it was run: as §1

OR4Q3 (Homo sapiens) = biological target: T4, OR4Q3 (Homo sapiens) (UniProt Q8NH05)
T4 sequence (whole entry): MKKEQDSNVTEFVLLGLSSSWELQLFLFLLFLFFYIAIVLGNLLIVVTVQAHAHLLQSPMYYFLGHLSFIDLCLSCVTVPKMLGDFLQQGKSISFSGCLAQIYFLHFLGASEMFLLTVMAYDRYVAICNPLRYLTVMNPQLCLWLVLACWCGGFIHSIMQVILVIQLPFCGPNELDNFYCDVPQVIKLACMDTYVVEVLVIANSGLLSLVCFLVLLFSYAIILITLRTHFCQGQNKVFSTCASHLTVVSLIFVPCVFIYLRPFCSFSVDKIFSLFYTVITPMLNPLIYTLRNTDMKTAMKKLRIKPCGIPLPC
How it was run: as §1

OR4S1 (Homo sapiens) = biological target: T5, OR4S1 (Homo sapiens) (UniProt Q8NGB4)
T5 sequence (whole entry): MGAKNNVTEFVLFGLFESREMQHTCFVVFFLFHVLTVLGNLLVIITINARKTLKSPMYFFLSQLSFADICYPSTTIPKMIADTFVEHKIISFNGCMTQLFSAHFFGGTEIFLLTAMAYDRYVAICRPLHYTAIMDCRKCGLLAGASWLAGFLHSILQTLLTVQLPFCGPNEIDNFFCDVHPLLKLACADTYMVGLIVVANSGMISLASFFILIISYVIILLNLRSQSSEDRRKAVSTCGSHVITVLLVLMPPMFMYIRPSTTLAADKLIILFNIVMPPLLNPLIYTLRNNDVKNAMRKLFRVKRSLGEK
How it was run: as §1

OR4S2 (Homo sapiens) = biological target: T6, OR4S2 (Homo sapiens) (UniProt Q8NH73)
T6 sequence (whole entry): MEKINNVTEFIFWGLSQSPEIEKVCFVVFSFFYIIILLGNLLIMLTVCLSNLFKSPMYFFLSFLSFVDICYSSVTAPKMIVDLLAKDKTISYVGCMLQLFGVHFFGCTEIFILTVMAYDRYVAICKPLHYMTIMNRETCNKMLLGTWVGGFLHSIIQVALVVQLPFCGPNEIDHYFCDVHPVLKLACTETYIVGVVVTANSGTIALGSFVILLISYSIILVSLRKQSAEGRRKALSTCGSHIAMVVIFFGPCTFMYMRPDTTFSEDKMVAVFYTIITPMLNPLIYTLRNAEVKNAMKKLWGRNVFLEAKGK
How it was run: as §1

OR4X1 (Homo sapiens) = biological target: T7, OR4X1 (Homo sapiens) (UniProt Q8NH49)
T7 sequence (whole entry): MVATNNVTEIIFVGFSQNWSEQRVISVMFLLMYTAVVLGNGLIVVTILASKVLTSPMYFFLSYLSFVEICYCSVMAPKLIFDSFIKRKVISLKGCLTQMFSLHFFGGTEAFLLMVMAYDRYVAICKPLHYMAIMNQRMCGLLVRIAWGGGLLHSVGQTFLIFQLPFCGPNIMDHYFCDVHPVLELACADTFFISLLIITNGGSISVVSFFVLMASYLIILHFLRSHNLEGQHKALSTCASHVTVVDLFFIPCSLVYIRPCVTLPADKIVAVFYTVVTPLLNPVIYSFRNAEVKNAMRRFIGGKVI
How it was run: as §1

OR4X2 (Homo sapiens) = biological target: T8, OR4X2 (Homo sapiens) (UniProt Q8NGF9)
T8 sequence (whole entry): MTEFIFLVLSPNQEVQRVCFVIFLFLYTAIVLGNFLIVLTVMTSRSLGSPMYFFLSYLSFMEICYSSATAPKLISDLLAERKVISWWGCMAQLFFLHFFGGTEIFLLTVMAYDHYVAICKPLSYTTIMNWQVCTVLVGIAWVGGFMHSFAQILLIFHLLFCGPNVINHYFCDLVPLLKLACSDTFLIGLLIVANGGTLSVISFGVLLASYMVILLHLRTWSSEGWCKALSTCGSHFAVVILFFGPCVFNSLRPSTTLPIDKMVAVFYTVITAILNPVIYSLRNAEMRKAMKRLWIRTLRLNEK
How it was run: as §1

OR51A2 (Homo sapiens) = biological target: T9, OR51A2 (Homo sapiens) (UniProt Q8NGJ7)
T9 sequence (whole entry): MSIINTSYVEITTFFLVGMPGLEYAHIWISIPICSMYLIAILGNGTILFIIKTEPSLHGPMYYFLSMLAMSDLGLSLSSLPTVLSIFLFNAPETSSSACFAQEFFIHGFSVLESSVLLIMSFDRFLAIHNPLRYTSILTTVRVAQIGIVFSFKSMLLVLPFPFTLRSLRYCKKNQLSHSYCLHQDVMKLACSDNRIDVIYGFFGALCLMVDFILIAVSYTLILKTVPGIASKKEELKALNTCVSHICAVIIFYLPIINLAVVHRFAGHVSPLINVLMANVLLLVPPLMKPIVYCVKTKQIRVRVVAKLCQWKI
How it was run: as §1

OR51A4 (Homo sapiens) = biological target: T10, OR51A4 (Homo sapiens) (UniProt Q8NGJ6)
T10 sequence (whole entry): T9 sequence (whole entry) with G59E, T94I, S97N, S167N, P227L, E235Q, G267R, M288T, K289N, W311R
How it was run: as §1

OR51A7 (Homo sapiens) = biological target: T11, OR51A7 (Homo sapiens) (UniProt Q8NH64)
T11 sequence (whole entry): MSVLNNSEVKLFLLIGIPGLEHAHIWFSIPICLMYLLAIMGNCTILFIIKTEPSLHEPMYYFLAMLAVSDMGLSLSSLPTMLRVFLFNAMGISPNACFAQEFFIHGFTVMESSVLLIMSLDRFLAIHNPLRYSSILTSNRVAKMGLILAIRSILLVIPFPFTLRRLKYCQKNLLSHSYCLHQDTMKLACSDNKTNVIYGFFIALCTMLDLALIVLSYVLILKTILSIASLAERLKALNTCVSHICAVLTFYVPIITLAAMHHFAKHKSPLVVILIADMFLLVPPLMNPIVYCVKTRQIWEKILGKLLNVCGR
How it was run: as §1

OR51B2 (Homo sapiens) = biological target: T12, OR51B2 (Homo sapiens) (UniProt Q9Y5P1)
T12 sequence (whole entry): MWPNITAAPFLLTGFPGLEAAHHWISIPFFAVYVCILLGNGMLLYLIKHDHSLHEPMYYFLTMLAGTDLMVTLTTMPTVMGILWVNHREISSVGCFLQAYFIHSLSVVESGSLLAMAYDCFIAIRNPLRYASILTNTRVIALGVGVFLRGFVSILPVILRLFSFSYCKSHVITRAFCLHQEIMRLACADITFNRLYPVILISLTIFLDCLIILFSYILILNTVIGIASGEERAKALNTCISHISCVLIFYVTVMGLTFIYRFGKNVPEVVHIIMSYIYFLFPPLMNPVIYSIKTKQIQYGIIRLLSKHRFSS
How it was run: as §1

OR51B4 (Homo sapiens) = biological target: T13, OR51B4 (Homo sapiens) (UniProt Q9Y5P0)
T13 sequence (whole entry): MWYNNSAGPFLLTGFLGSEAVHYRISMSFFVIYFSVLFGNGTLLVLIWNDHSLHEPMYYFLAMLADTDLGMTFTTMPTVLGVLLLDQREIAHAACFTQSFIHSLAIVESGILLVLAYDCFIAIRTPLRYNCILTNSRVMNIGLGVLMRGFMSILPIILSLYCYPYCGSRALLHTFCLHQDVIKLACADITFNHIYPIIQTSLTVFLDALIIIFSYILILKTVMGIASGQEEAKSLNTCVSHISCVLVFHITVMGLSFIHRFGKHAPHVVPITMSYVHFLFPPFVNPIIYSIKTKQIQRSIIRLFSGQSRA
How it was run: as §1

OR51B5 (Homo sapiens) = biological target: T14, OR51B5 (Homo sapiens) (UniProt Q9H339)
T14 sequence (whole entry): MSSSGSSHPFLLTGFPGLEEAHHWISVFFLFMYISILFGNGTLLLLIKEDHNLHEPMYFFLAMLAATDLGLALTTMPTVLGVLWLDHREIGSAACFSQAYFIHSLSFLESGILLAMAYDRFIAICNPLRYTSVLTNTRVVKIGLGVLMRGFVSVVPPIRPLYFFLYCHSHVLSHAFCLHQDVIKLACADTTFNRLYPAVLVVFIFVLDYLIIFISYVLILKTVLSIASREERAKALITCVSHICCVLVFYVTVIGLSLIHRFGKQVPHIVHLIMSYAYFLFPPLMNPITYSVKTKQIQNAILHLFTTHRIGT
How it was run: as §1

OR51B6 (Homo sapiens) = biological target: T15, OR51B6 (Homo sapiens) (UniProt Q9H340)
T15 sequence (whole entry): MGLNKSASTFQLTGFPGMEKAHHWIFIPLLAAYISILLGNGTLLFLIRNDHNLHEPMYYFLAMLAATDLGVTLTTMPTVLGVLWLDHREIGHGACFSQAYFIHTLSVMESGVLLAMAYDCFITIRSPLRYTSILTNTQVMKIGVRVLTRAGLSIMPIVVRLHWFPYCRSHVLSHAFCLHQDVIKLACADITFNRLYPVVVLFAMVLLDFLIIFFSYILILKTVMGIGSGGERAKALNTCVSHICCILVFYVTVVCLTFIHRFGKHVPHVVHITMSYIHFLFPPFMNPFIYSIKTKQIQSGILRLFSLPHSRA
How it was run: as §1

OR4N2 = system: T16, OR4N2
T16 sequence (whole entry): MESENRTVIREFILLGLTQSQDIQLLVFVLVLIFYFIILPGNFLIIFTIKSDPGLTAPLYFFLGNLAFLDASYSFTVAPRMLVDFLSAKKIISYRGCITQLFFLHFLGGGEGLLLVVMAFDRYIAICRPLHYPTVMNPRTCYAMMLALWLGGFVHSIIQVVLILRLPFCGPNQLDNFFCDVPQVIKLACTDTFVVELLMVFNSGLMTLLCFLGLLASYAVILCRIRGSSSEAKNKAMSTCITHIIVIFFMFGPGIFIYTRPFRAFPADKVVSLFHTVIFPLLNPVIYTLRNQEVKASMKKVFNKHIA
How it was run: as §1

OR4Q3 T135A = system: T17, OR4Q3 T135A
T17 sequence (whole entry): T4 sequence (whole entry) with T135A
How it was run: as §1

Measured: odorant receptor agonist call

CC1CCCCCCCCCCCCC(=O)C1 (stereo not drawn)
not listed: OR4N2 | OR4Q3 T135A
inactive: all other assays above

CCCCCC1CCCC(=O)O1 (stereo not drawn)
inactive: OR51A2 (Homo sapiens) | OR51A4 (Homo sapiens) | OR51A7 (Homo sapiens) | OR51B2 (Homo sapiens) | OR51B4 (Homo sapiens) | OR51B5 (Homo sapiens) | OR51B6 (Homo sapiens)

CC(CO)CS (stereo not drawn)
not listed: OR4N4C (Homo sapiens) | OR4Q2 (Homo sapiens) | OR4N2 | OR4Q3 T135A
inactive: all other assays above

CCC1OC(=O)C(O)=C1C (stereo not drawn)
not listed: OR4N4C (Homo sapiens) | OR4Q2 (Homo sapiens)
inactive: all other assays above

CCC1OC(C)=C(O)C1=O (stereo not drawn)
not listed: OR4N4C (Homo sapiens) | OR4Q2 (Homo sapiens)
inactive: all other assays above
